From ChEMBL document CHEMBL6092224, “The Discovery and Preclinical Profile of ALG-000184, a Prodrug of the Potent Hepatitis B Virus Capsid Assembly Modulator ALG-001075” (J Med Chem, 2024)
The source made the active and inactive calls. No cut-off for these calls is given here.

Tests used:
[1] = Apparent permeability across apical to basal side in human Caco-2 cells at 1 uM incubated for 1 hr; type: ADME, cell-based
In short: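 Bidirectional transport across Caco-2 cells in HBSS, pH 7.4, 0.1% final DMSO. Compound was tested at 1 or 2 μM for 1 h at 37 °C, 5% CO2. Apical and basal samples gave apparent permeability A→B and B→A, and the efflux ratio.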

[2] = Half life in Cynomolgous monkey at 5 mg/kg, po by LC-MS/MS analysis; type: ADME, organism-based, Macaca fascicularis; conditions: cynomolgus monkey, in vivo
In short: (§1)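 Single dose to fasted male C57BL6 mice, Sprague-Dawley rats, beagle dogs and cynomolgus monkeys, either IV at 1 mg/kg or PO as a solution at 5 mg/kg, in 80% PEG 400 in water. Plasma concentrations were measured by LC-MS/MS. PK parameters come from noncompartmental analysis using nominal doses and nominal sampling times.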

[3] = target: Multidrug and toxin extrusion protein 1 (Homo sapiens, UniProt Q96FL8); assay: Inhibition of MATE1 (unknown origin) transfected in HEK293 cells; type: cell-based
In short: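 HEK-293 cells transfected with the uptake transporter; uptake of known probe substrates measured with test compound at eight concentrations (0.0229–50.0 μM or 0.0457–100 μM); inhibition at each concentration used to calculate IC50.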

[4] = system: Hepatitis B virus; assay: Antiviral activity against HBV infected in human primary hepatocyte cells assessed as decrease in HBV DNA production pre-infected cells with virus followed by compound treatment for 3 days and subsequent replacement of medium with compound measured after 4 days by qPCR analysis; type: functional, organism-based
In short: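 Primary human hepatocytes, 80,000/well, infected at MOI 100 in medium with 4% PEG, 2% DMSO, 10% FBS for 24 h, then washed. Compound from 2000 nM in 1/5 dilutions added on day 5 and refreshed on day 8. Medium collected on day 12; extracellular HBV DNA extracted and quantified by qPCR. n = 5 independent experiments.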

[5] = AUC (infinity) in Cynomolgous monkey at 1 mg/kg, iv by LC-MS/MS analysis; type: ADME, organism-based, Macaca fascicularis; conditions: cynomolgus monkey, in vivo; in short: as §1
[6] = Plasma protein binding in dog at 1 uM incubated for 4 to 24 hrs by equilibrium dialysis method; type: ADME, cell-free, Canis lupus familiaris; conditions: time 4-24 hrs, read-out: PPB (converted)
In short: (§2)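 Rapid equilibrium dialysis in mouse, rat, dog, monkey or human plasma for 4 or 24 h; test concentrations 1, […].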

[7] = AUC (infinity) in C57BL/6J mouse at 5 mg/kg, po by LC-MS/MS analysis; type: ADME, organism-based; conditions: in vivo; in short: as §1
[8] = Volume of distribution at steady state in Sprague-Dawley rat at 1 mg/kg, iv by LC-MS/MS analysis; type: ADME, organism-based; conditions: in vivo, read-out: Vdss
In short: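 Fasted males (C57BL6 mice, Sprague−Dawley rats, beagle dogs, cynomolgus monkeys) given a single IV dose of 1 mg/kg in 80% PEG 400 in water. Plasma concentrations measured by LC-MS/MS. Vss derived by noncompartmental analysis using nominal dose and nominal sampling times.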

[9] = system: Hepatitis B virus; assay: Antiviral activity against HBV infected in human primary hepatocyte cells assessed as decrease in HBsAg level pre-infected cells with virus followed by compound treatment for 3 days and subsequent replacement of medium with compound measured after 4 days by CLIA; type: functional, organism-based
[10] = Ratio of drug concentration in blood to plasma in mouse at 5 uM incubated for 60 mins; type: ADME, cell-free
In short: (§3)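 Compound at 5 μM in whole blood of each species, 37 ± 1 °C for 60 min; blood-to-plasma ratio and red blood cell partitioning determined.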

[11] = system: Mus musculus; assay: Effect on HBsAg level in C57BL/6 mouse infected with AAV-Hepatitis B virus at 15 mg/kg, po bid for 56 days followed by induction of compound washout period for 14 days; type: functional, organism-based; conditions: time 70.0 day
[12] = Toxicity in C57BL/6 mouse infected with AAV-Hepatitis B virus assessed as change in body weight at 15 to 50 mg/kg, po qd for 56 days followed by induction of compound washout period for 14 days; type: organism-based; conditions: in vivo, 1680 h, dose 15-50 mg/kg, time 70 day
[13] = system: Mus musculus; assay: Effect on HBsAg level in C57BL/6 mouse infected with AAV-Hepatitis B virus at 15 to 50 mg/kg, po qd for 56 days followed by induction of compound washout period for 14 days; type: functional, organism-based; conditions: dose 15-50 mg/kg, time 70.0 day
[14] = Oral bioavailability in C57BL/6J mouse at 5 mg/kg by LC-MS/MS analysis; type: ADME, organism-based; conditions: in vivo
In short: (§4)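 Fasted male C57BL6 mice, Sprague–Dawley rats, beagle dogs, cynomolgus monkeys; single IV dose 1 mg/kg or PO solution 5 mg/kg in 80% PEG 400 in water; plasma concentrations measured, noncompartmental analysis with nominal doses and times; F from PO vs IV AUC.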

[15] = Oral bioavailability in Beagle dog at 5 mg/kg by LC-MS/MS analysis; type: ADME, organism-based, Canis lupus familiaris; conditions: in vivo; in short: as §4
[16] = Ratio of drug concentration in blood to plasma in rat at 5 uM incubated for 60 mins; type: ADME, cell-free; in short: as §3
[17] = system: Hepatitis B virus; assay: Antiviral activity against HBV genotype D infected in human HepG2.117 cells assessed as decrease in HBV DNA production in presence of 40 percent human serum by qPCR analysis; type: functional, organism-based
In short: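 HepG2.117 cells (integrated genotype D HBV genome, Tet-off promoter; kept in 1 μg/mL doxycycline) were seeded at 20,000 cells/well and given serial compound dilutions (2% DMSO) for 3 days at 37 °C. Lysates were taken in 0.33% NP40. Intracellular HBV DNA was quantified by qPCR and EC50/EC90 derived. For serum shift, 40% human serum was present during incubation. Mean ± SEM, n=3 (serum) or 13.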

[18] = system: Hepatitis B virus; assay: Antiviral activity against AAV-Hepatitis B virus infected in C57BL/6 mouse assessed as reduction in baseline HBV DNA production at 15 mg/kg, po bid for 56 days followed by induction of compound washout period measured after 7 days; type: functional; conditions: time 63 day
[19] = Clearance in Cynomolgous monkey at 1 mg/kg, iv by LC-MS/MS analysis; type: ADME, organism-based, Macaca fascicularis; conditions: cynomolgus monkey, in vivo; in short: as §1
[20] = Plasma protein binding in mouse at 1 uM incubated for 4 to 24 hrs by equilibrium dialysis method; type: ADME, cell-free; conditions: time 4-24 hrs, read-out: PPB (converted); in short: as §2
[21] = Oral bioavailability in Sprague-Dawley rat at 5 mg/kg by LC-MS/MS analysis; type: ADME, organism-based; conditions: in vivo; in short: as §4
[22] = Plasma protein binding in human at 2 uM incubated for 4 to 24 hrs by equilibrium dialysis method; type: ADME, cell-free; conditions: time 4-24 hrs, read-out: PPB (converted)
In short: (§5)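 Rapid equilibrium dialysis in mouse, rat, dog, monkey or human plasma for 4 or 24 h at 2 μM.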

[23] = Prodrug conversion in Beagle dog assessed as formation of N-(3-cyano-4-fluorophenyl)-4-(2-((3-ethynyloxetan-3-yl)amino)-2-oxoacetyl)-1,3,5-trimethyl-1H-pyrrole-2-carboxamide metabolite at 6.3 mg/kg, po measured for 24 hrs; type: ADME, organism-based, Canis lupus familiaris; conditions: in vivo
In short: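 Single oral prodrug dose at molar equivalent of 30 mg/kg (rats) or […] of parent in 95% PEG 400/5% copovidone; whole blood collected into 4 volumes 75% MeOH/25% acetonitrile, centrifuged, parent quantified by LC-MS/MS; noncompartmental PK analysis.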

[24] = Stability in simulated gastric fluid for >=13 hrs; type: physicochemical; conditions: simulated gi fluid
In short: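 Stability tested in simulated gastric fluid containing pepsin and simulated intestinal fluid containing pancreatin.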

[25] = Plasma protein binding in Cynomolgous monkey at 2 uM incubated for 4 to 24 hrs by equilibrium dialysis method; type: ADME, cell-free, Macaca fascicularis; conditions: cynomolgus monkey, time 4-24 hrs, read-out: PPB (converted); in short: as §5

Sequence of Multidrug and toxin extrusion protein 1 (Q96FL8 whole entry): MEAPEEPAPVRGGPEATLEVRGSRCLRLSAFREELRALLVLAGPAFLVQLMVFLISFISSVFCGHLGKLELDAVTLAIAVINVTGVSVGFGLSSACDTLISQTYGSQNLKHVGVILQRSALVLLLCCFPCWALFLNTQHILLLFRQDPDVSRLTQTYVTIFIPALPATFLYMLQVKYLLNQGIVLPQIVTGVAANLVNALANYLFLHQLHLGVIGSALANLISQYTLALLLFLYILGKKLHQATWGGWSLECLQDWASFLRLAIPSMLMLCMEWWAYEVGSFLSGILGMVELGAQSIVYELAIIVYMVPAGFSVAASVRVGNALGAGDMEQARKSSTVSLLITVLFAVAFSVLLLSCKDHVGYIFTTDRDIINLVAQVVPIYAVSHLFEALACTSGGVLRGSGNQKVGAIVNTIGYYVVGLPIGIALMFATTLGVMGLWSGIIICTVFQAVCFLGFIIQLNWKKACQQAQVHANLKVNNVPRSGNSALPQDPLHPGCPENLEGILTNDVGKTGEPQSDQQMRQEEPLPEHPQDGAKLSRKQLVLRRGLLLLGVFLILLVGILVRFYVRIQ

For `C#CC1(NC(=O)C(=O)c2c(C)c(C(=O)Nc3ccc(F)c(C#N)c3)n(C)c2C)COC1`, the Papp A→B at 1 h, 1 µM [1] was 1.8 ×10⁻⁶ cm/s, the half-life [2] was 14.4 h and the IC50 [3] was > 11800 nM. It also gave an EC50 [4] of 1.98 nM, an AUC(0-inf) [5] of 2240 ng·h/mL and a fraction unbound at 1 µM [6] of 0.286. The AUC(0-inf) [7] was 7990 ng·h/mL, the Vd [8] was 0.5 L/kg and the EC50 [9] was 70 nM. For the same compound, the blood plasma ratio at 1 h, 5 µM [10] was 0.83, the Activity [11] was “inactive” and the Activity [12] was “Non-toxic”. For the same compound, the Activity [13] was “inactive”, the bioavailability [14] was 115% and the bioavailability [15] was 57.5%. For the same compound, the blood plasma ratio at 1 h, 5 µM [16] was 0.72, the EC50 [17] was 7.48 nM and the Activity [18] was -2.16 log10IU/ml. For the same compound, the clearance [19] was 7.89 mL/min/kg, the fraction unbound at 1 µM [20] was 0.354 and the bioavailability [21] was 62.8%.

In the case of `C#CC1(N(COP(=O)([O-])[O-])C(=O)C(=O)c2c(C)c(C(=O)Nc3ccc(F)c(C#N)c3)n(C)c2C)COC1.[Na+].[Na+]`, the fraction unbound at 2 µM [22] is reported as 0.11, the Drug metabolism [23] is reported as “metabolite_detected” and the Stability [24] is reported as “Stable”. The fraction unbound at 2 µM [25] was 0.126.
